According to ChEMBL document CHEMBL3739417, “Synthesis and biological evaluation of novel 4,5-disubstituted 2H-1,2,3-triazoles as cis-constrained analogues of combretastatin A-4” (2015):

Experiments:
Assay type in all cases: functional
NCI-H23 = experiment: Growth inhibition of human NCI-H23 cells after 48 hrs by sulforhodamine B assay; conditions: NCI-H23, 48 h
Procedure, shortened: (§1)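 NCI-60 panel screen by SRB assay (Rubinstein method). Percentage growth taken from optical density of SRB colour, read before and 48 hrs after exposure to compound or vehicle control. All analogues first screened at 10^-5 M. Analogues giving 60% growth inhibition at that level in at least eight lines then went to a five-concentration dose-response study.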

[1] = Growth inhibition of human HOP92 cells after 48 hrs by sulforhodamine B assay; conditions: HOP-92, 48 h; procedure, shortened: as §1
[2] = Growth inhibition of human OVCAR3 cells after 48 hrs by sulforhodamine B assay; conditions: OVCAR-3, 48 h
Procedure, shortened: (§2)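 NCI-60 sulforhodamine B screen. Compounds were first tested at a single dose of 10⁻⁵ M; hits, defined as ≥60% growth inhibition in at least eight lines, went on to a five-concentration dose–response. SRB optical density was read before and 48 h after exposure to compound or vehicle. Percentage growth was calculated from OD.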

[3] = Growth inhibition of human SKOV3 cells after 48 hrs by sulforhodamine B assay; conditions: SK-OV-3, 48 h; procedure, shortened: as §1
[4] = Growth inhibition of human COLO205 cells after 48 hrs by sulforhodamine B assay; conditions: COLO 205, 48 h; procedure, shortened: as §1
[5] = Growth inhibition of human PC3 cells after 48 hrs by sulforhodamine B assay; conditions: PC-3, 48 h; procedure, shortened: as §1
CCRF-CEM = experiment: Growth inhibition of human CCRF-CEM cells after 48 hrs by sulforhodamine B assay; procedure, shortened: as §1
K562 = experiment: Growth inhibition of human K562 cells after 48 hrs by sulforhodamine B assay; conditions: K562, 48 h; procedure, shortened: as §1
[6] = Growth inhibition of human SNB75 cells after 48 hrs by sulforhodamine B assay; conditions: SNB-75, 48 h; procedure, shortened: as §1
NCI-H460 = experiment: Growth inhibition of human NCI-H460 cells after 48 hrs by sulforhodamine B assay; conditions: NCI-H460, 48 h; procedure, shortened: as §1
CAKI-1 = experiment: Growth inhibition of human CAKI-1 cells after 48 hrs by sulforhodamine B assay; conditions: CAKI-1, 48 h; procedure, shortened: as §1
[7] = Growth inhibition of human LOXIMVI cells after 48 hrs by sulforhodamine B assay; conditions: LOX IMVI; procedure, shortened: as §1
ACHN = experiment: Growth inhibition of human ACHN cells after 48 hrs by sulforhodamine B assay; procedure, shortened: as §1
[8] = Growth inhibition of human RPMI8226 cells after 48 hrs by sulforhodamine B assay; conditions: RPMI-8226, 48 h; procedure, shortened: as §1
[9] = Growth inhibition of human HCT116 cells after 48 hrs by sulforhodamine B assay; conditions: HCT-116, 48 h; procedure, shortened: as §1
SK-MEL-5 = experiment: Growth inhibition of human SK-MEL-5 cells after 48 hrs by sulforhodamine B assay; conditions: SK-MEL-5, 48 h; procedure, shortened: as §1
[10] = Growth inhibition of human HL-60(TB) cells after 48 hrs by sulforhodamine B assay; conditions: HL-60, 48 h; procedure, shortened: as §1
[11] = Growth inhibition of human SW620 cells after 48 hrs by sulforhodamine B assay; conditions: SW-620, 48 h; procedure, shortened: as §1
[12] = Growth inhibition of human NCI-ADR-RES cells after 48 hrs by sulforhodamine B assay; procedure, shortened: as §1
MCF7 = experiment: Growth inhibition of human MCF7 cells after 48 hrs by sulforhodamine B assay; conditions: MCF7, 48 h; procedure, shortened: as §1
SK-MEL-2 = experiment: Growth inhibition of human SK-MEL-2 cells after 48 hrs by sulforhodamine B assay; conditions: SK-MEL-2, 48 h; procedure, shortened: as §1
786-0 = experiment: Growth inhibition of human 786-0 cells after 48 hrs by sulforhodamine B assay; conditions: 786-0, 48 h; procedure, shortened: as §1
MDA-MB-468 = experiment: Growth inhibition of human MDA-MB-468 cells after 48 hrs by sulforhodamine B assay; conditions: MDA-MB-468, 48 h; procedure, shortened: as §1
[13] = Growth inhibition of human IGROV1 cells after 48 hrs by sulforhodamine B assay; conditions: IGROV-1, 48 h; procedure, shortened: as §1
A549 = experiment: Growth inhibition of human A549/ATCC cells after 48 hrs by sulforhodamine B assay; conditions: A549, 48 h; procedure, shortened: as §1
MDA-MB-231 = experiment: Growth inhibition of human MDA-MB-231 cells after 48 hrs by sulforhodamine B assay; conditions: MDA-MB-231, 48 h; procedure, shortened: as §1
[14] = Growth inhibition of human HCT15 cells after 48 hrs by sulforhodamine B assay; conditions: HCT-15, 48 h; procedure, shortened: as §1
A498 = experiment: Growth inhibition of human A498 cells after 48 hrs by sulforhodamine B assay; conditions: A498, 48 h; procedure, shortened: as §2
U-251 = experiment: Growth inhibition of human U251 cells after 48 hrs by sulforhodamine B assay; conditions: U-251, 48 h; procedure, shortened: as §1
[15] = Growth inhibition of human SF295 cells after 48 hrs by sulforhodamine B assay; conditions: SF-295, 48 h; procedure, shortened: as §1
[16] = Growth inhibition of human HCC2998 cells after 48 hrs by sulforhodamine B assay; conditions: HCC 2998, 48 h; procedure, shortened: as §1
[17] = Growth inhibition of human MOLT4 cells after 48 hrs by sulforhodamine B assay; conditions: MOLT-4, 48 h; procedure, shortened: as §1
KM12 = experiment: Growth inhibition of human KM12 cells after 48 hrs by sulforhodamine B assay; conditions: KM12, 48 h; procedure, shortened: as §1
[18] = Growth inhibition of human SF268 cells after 48 hrs by sulforhodamine B assay; conditions: SF-268, 48 h; procedure, shortened: as §1
[19] = Growth inhibition of human HOP62 cells after 48 hrs by sulforhodamine B assay; conditions: HOP-62, 48 h; procedure, shortened: as §1
SR = experiment: Growth inhibition of human SR cells after 48 hrs by sulforhodamine B assay; procedure, shortened: as §1
HT-29 = experiment: Growth inhibition of human HT-29 cells after 48 hrs by sulforhodamine B assay; conditions: HT-29, 48 h; procedure, shortened: as §1
[20] = read-out: LD50 (the source's name)

`COc1cc(-c2n[nH]nc2-c2ccc3c(c2)OCO3)cc(OC)c1OC` showed a GI50 (NCI-H23) of 770 nM, an LC50 (concentration giving 50% cell kill) (NCI-H23; read-out: LD50) greater than 100000 nM and a GI50 [1] of 120 nM. The CC50 [1, 20] was greater than 100000 nM, the GI50 [2] was 430 nM and the LC50 (concentration giving 50% net cell kill) ([2]; read-out: LD50) was greater than 100000 nM. The GI50 [3] was 490 nM, the LC50 (concentration killing 50% of cells) ([3]; read-out: LD50) was greater than 100000 nM and the GI50 [4] was 310 nM. It also gave a CC50 [4, 20] greater than 100000 nM, a GI50 [5] of 260 nM and a CC50 [5, 20] greater than 100000 nM. For the same compound, the GI50 (CCRF-CEM) was 280 nM, the LC50 (concentration killing 50% of cells) (CCRF-CEM; read-out: LD50) was greater than 100000 nM and the GI50 (K562) was 50 nM. For the same compound, the CC50 (K562; [20]) was greater than 100000 nM, the GI50 [6] was 80 nM and the CC50 [6, 20] was greater than 100000 nM. The GI50 (NCI-H460) was 340 nM, the CC50 (NCI-H460; [20]) was greater than 100000 nM and the GI50 (CAKI-1) was 320 nM. For the same compound, the CC50 (CAKI-1; [20]) was greater than 100000 nM, the GI50 [7] was 550 nM and the CC50 [7, 20] was greater than 100000 nM. It also gave a GI50 (ACHN) of 710 nM, a CC50 (ACHN; [20]) greater than 100000 nM and a GI50 [8] of 330 nM. For the same compound, the CC50 [8, 20] was greater than 100000 nM, the GI50 [9] was 180 nM and the CC50 [9, 20] was greater than 100000 nM. It also gave a GI50 (SK-MEL-5) greater than 100000 nM, a CC50 (SK-MEL-5; [20]) greater than 100000 nM and a GI50 [10] of 200 nM. It also gave a CC50 [10, 20] greater than 100000 nM, a GI50 [11] of 110 nM and an LD50 (concentration killing 50% of cells) [11] greater than 100 µM. For the same compound, the GI50 [12] was 80 nM, the CC50 [12, 20] was greater than 100000 nM and the GI50 (MCF7) was 80 nM. For the same compound, the CC50 (MCF7; [20]) was greater than 100000 nM, the GI50 (SK-MEL-2) was 20 nM and the CC50 (SK-MEL-2; [20]) was greater than 100000 nM. It also gave a GI50 (786-0) of 620 nM, an LC50 (concentration killing 50% of cells) (786-0; read-out: LD50) greater than 100000 nM and a GI50 (MDA-MB-468) of 230 nM. The CC50 (MDA-MB-468; [20]) was greater than 100000 nM, the GI50 [13] was greater than 100000 nM and the CC50 [13, 20] was greater than 100000 nM. It also gave a GI50 (A549) of 290 nM, a CC50 (A549; [20]) greater than 100000 nM and a GI50 (MDA-MB-231) of 530 nM. For the same compound, the CC50 (MDA-MB-231; [20]) was greater than 100000 nM, the GI50 [14] was 130 nM and the CC50 [14, 20] was greater than 100000 nM. It also gave a GI50 (A498) of 340 nM, an LC50 (50% net cell kill) (A498; read-out: LD50) greater than 100000 nM and a GI50 (U-251) of 300 nM. For the same compound, the CC50 (U-251; [20]) was greater than 100000 nM, the GI50 [15] was 100 nM and the CC50 [15, 20] was greater than 100000 nM. It also gave a GI50 [16] greater than 100000 nM, a CC50 [16, 20] greater than 100000 nM and a GI50 [17] of 570 nM. The CC50 [17, 20] was greater than 100000 nM, the GI50 (KM12) was 70 nM and the LC50 (concentration killing 50% of cells) (KM12; read-out: LD50) was greater than 100000 nM. It also gave a GI50 [18] greater than 100000 nM, a CC50 [18, 20] greater than 100000 nM and a GI50 [19] of 340 nM. The LC50 (concentration killing 50% of cells) ([19]; read-out: LD50) was greater than 100000 nM, the GI50 (SR) was 40 nM and the LC50 (concentration giving 50% net cell kill) (SR; read-out: LD50) was greater than 100000 nM. For the same compound, the GI50 (HT-29) was 390 nM and the LC50 (concentration killing 50% of cells) (HT-29; read-out: LD50) was greater than 100000 nM.
